Results from ChEMBL document CHEMBL4118097, “Selective Inhibitors of Dual Leucine Zipper Kinase (DLK, MAP3K12) with Activity in a Model of Alzheimer's Disease” (J Med Chem, 2017).
The source made the active and inactive calls. The rule behind the calls is not given here.

How the values were obtained:
[1] = biological target: Serine/threonine-protein kinase 16 (Homo sapiens, UniProt O75716); assay: Inhibition of recombinant full length His-tagged human STK16 expressed in baculovirus expression system by FRET assay
[2] = biological target: Death-associated protein kinase 3 (Homo sapiens) (UniProt O43293); assay: Inhibition of recombinant full length GST-tagged human ZIPK expressed in baculovirus expression system at 1 uM by FRET assay relative to control
[3] = biological target: Calcium/calmodulin-dependent protein kinase type 1 (Homo sapiens) (UniProt Q14012); assay: Inhibition of recombinant full length His-tagged human CaMK1 expressed in baculovirus expression system at 1 uM by FRET assay relative to control
[4] = test system: Mus musculus; assay: In-vivo inhibition of DLK in PS2APP mouse model assessed as reduction in phosphorylated c-jun level in cortical lysate at 15 mg/kg, po administered as single dose after 6 hrs by Western blot analysis relative to control; assay type: functional
In short: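 Homozygous PS2APP mice aged 9–10 months got one oral dose of 15 mg/kg as an MCT suspension, or vehicle; n = 7–8 per group. At 6 h: terminal plasma by cardiac puncture under deep anaesthesia, then PBS perfusion. Left cortex frozen at −80 °C and homogenised in 10 volumes RIPA. p-c-Jun read by Western blot with a GAPDH control, compared with vehicle (Dunnett's test).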

[5] = test system: Mus musculus; assay: In-vivo inhibition of DLK in PS2APP mouse model assessed as reduction in phosphorylated c-jun level in cortical lysate at 15 mg/kg, po administered as single dose after 6 hrs by Western blot analysis; assay type: functional, organism-based
[6] = biological target: T1, Mitogen-activated protein kinase kinase kinase 12 (Homo sapiens, UniProt Q12852); assay: Inhibition of doxycycline inducible human DLK transfected in HEK293 cells assessed as JNK phosphorylation after […] in presence of 10% bovine serum by Hoechst-33342 staining-based assay; assay type: cell-based
T1 sequence (Q12852 whole entry): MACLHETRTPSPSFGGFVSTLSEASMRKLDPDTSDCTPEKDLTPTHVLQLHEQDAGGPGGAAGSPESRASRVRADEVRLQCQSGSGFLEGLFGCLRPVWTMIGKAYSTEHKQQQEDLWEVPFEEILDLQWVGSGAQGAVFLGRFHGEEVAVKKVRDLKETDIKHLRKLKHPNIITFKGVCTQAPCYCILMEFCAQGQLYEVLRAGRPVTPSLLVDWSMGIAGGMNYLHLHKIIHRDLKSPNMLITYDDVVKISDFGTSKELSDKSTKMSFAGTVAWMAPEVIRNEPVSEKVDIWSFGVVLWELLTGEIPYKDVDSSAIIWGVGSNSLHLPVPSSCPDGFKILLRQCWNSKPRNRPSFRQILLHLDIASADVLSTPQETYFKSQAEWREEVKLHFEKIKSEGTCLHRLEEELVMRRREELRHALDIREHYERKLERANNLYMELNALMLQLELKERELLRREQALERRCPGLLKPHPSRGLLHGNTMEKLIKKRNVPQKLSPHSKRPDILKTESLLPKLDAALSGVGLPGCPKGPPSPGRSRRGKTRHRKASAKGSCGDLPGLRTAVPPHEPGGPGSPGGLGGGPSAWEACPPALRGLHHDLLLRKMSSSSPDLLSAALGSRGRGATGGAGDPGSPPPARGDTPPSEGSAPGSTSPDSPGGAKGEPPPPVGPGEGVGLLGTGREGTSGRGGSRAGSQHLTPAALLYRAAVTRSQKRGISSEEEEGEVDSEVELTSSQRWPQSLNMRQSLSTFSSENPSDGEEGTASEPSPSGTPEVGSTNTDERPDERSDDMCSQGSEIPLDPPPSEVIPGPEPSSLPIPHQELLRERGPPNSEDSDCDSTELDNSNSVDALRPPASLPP

[7] = biological target: Protein kinase C zeta type (Homo sapiens) (UniProt Q05513); assay: Inhibition of PKCzeta (unknown origin) at 1 uM by FRET assay relative to control
[8] = test system: Mus musculus; assay: In-vivo inhibition of DLK in PS2APP mouse model assessed as reduction in phosphorylated c-jun level in cortical lysate at 50 mg/kg, po administered as single dose after 6 hrs by Western blot analysis; assay type: functional, organism-based
[9] = biological target: Serine/threonine-protein kinase 26 (Homo sapiens) (UniProt Q9P289); assay: Inhibition of recombinant GST-tagged human MST4 expressed in baculovirus at 1 uM by FRET assay relative to control
[10] = biological target: Serine/threonine-protein kinase Nek9 (Homo sapiens) (UniProt Q8TD19); assay: Inhibition of recombinant full length GST-tagged human NEK9 catalytic domain expressed in baculovirus expression system at 1 uM by FRET assay relative to control
[11] = test system: Mus musculus; assay: Down regulation of phosphorylated JNK level in cortical lysate of PS2APP mouse model at 15 to 50 mg/kg, po administered as single dose after 6 hrs by Western blot analysis; assay type: functional, organism-based
[12] = test system: Mus musculus; assay: Down regulation of phosphorylated MKK4 level in cortical lysate of PS2APP mouse model at 15 to 50 mg/kg, po administered as single dose after 6 hrs by Western blot analysis; assay type: functional, organism-based
[13] = biological target: Calcium/calmodulin-dependent protein kinase type IV (Homo sapiens) (UniProt Q16566); assay: Inhibition of recombinant full length GST-tagged human CamK4 expressed in Escherichia coli at 1 uM by FRET assay relative to control
[14] = biological target: Tyrosine-protein kinase receptor UFO (Homo sapiens, UniProt P30530); assay: Inhibition of recombinant His-tagged human AXL (473 to end residues) cytoplasmic domain expressed in insect cells by FRET assay
[15] = biological target: Serine/threonine-protein kinase PAK 1 (Homo sapiens) (UniProt Q13153); assay: Inhibition of recombinant full length GST-tagged human PAK1 expressed in baculovirus expression system at 1 uM by FRET assay relative to control
[16] = biological target: Macrophage colony-stimulating factor 1 receptor (Homo sapiens, UniProt P07333); assay: Inhibition of recombinant His-tagged human CSF1R cytoplasmic domain (538 to 910 residues) expressed in baculovirus expression system by FRET assay
[17] = biological target: Ephrin type-A receptor 7 (Homo sapiens, UniProt Q15375); assay: Inhibition of recombinant GST-tagged human EphA7 cytoplasmic domain expressed in baculovirus expression system by FRET assay
[18] = biological target: Casein kinase I isoform gamma-2 (Homo sapiens) (UniProt P78368); assay: Inhibition of CK1gamma2 (unknown origin) at 1 uM by FRET assay relative to control
[19] = biological target: Phosphatidylinositol 4,5-bisphosphate 3-kinase catalytic subunit gamma isoform (Homo sapiens) (UniProt P48736); assay: Inhibition of recombinant full length His-tagged human PI3KG at 1 uM by FRET assay relative to control
[20] = biological target: Myotonin-protein kinase (Homo sapiens, UniProt Q09013); assay: Inhibition of full length recombinant human DMPK expressed in baculovirus expression system by FRET assay

Sequence of Calcium/calmodulin-dependent protein kinase type IV (Homo sapiens) (Q16566 whole entry, the tested form may be a part): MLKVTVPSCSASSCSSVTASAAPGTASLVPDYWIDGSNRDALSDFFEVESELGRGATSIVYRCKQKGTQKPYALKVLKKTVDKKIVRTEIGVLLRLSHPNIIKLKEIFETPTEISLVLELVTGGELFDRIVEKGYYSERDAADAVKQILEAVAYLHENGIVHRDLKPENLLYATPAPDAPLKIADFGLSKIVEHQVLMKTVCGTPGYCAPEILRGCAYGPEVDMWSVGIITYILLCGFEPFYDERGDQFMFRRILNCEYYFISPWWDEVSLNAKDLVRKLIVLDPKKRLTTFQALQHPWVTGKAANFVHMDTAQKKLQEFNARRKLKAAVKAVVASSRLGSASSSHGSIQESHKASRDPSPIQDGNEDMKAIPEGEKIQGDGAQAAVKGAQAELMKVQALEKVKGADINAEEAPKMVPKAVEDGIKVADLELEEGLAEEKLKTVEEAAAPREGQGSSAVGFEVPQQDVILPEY
Sequence of Serine/threonine-protein kinase 26 (Homo sapiens) (Q9P289 2-416 limits assumed): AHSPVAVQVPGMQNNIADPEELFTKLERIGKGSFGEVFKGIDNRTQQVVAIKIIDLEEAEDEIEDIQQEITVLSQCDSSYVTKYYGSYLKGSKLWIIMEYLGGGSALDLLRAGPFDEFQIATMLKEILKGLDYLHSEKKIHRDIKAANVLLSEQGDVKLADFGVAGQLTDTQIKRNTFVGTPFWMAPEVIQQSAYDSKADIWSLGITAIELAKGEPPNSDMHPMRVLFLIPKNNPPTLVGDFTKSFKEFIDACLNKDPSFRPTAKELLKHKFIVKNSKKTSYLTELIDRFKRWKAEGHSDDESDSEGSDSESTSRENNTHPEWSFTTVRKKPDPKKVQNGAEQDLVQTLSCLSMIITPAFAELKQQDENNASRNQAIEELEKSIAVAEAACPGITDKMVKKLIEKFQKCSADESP
Sequence of Tyrosine-protein kinase receptor UFO (P30530 whole entry, the tested form may be a part): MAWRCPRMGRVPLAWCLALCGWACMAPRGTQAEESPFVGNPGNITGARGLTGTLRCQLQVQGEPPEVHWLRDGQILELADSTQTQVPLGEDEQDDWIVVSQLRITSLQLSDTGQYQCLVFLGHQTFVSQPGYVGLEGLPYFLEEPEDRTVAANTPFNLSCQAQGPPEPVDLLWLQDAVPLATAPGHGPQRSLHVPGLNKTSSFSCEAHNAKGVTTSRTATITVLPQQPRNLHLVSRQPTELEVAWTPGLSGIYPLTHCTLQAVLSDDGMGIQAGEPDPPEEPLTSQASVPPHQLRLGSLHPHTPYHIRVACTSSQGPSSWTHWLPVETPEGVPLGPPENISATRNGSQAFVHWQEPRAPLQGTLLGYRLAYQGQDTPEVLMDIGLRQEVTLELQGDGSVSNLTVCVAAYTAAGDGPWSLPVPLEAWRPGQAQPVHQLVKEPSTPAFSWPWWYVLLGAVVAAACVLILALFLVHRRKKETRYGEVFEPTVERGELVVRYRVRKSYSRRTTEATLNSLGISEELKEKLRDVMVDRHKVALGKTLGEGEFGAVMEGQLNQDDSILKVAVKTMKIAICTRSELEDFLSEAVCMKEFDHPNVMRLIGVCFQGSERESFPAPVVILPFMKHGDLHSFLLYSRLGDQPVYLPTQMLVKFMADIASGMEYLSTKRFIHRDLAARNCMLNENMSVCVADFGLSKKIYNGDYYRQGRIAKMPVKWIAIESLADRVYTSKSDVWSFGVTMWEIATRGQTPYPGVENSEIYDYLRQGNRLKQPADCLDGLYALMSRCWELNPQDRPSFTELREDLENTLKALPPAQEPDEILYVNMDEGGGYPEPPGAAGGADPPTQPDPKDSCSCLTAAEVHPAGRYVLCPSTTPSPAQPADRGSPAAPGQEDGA
Sequence of Macrophage colony-stimulating factor 1 receptor (P07333 whole entry, the tested form may be a part): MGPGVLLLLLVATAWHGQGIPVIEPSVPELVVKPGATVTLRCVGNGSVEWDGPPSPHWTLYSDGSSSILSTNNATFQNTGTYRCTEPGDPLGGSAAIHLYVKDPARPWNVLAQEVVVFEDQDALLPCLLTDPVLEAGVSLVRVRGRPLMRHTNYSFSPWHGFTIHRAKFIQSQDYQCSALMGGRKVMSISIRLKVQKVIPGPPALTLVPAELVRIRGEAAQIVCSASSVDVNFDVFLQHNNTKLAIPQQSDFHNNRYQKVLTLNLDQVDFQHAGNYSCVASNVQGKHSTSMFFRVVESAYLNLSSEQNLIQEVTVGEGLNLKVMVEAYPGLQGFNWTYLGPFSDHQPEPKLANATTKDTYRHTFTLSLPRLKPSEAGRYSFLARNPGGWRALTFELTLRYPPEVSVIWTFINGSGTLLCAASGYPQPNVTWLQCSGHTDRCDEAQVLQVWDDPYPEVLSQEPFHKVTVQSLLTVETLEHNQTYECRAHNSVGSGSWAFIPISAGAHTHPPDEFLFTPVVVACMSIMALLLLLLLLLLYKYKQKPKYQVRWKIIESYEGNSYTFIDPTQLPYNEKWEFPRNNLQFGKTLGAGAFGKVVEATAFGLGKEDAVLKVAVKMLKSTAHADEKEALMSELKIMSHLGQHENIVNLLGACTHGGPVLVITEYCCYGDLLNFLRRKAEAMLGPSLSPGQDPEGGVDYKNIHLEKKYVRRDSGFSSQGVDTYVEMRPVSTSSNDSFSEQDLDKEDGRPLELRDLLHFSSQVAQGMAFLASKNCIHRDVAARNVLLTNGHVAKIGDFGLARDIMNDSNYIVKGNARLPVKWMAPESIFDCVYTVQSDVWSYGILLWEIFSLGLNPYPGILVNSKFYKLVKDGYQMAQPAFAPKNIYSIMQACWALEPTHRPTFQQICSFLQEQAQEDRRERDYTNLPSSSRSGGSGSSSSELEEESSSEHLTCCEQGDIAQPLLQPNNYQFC
Sequence of Ephrin type-A receptor 7 (Q15375 whole entry, the tested form may be a part, canonical isoform): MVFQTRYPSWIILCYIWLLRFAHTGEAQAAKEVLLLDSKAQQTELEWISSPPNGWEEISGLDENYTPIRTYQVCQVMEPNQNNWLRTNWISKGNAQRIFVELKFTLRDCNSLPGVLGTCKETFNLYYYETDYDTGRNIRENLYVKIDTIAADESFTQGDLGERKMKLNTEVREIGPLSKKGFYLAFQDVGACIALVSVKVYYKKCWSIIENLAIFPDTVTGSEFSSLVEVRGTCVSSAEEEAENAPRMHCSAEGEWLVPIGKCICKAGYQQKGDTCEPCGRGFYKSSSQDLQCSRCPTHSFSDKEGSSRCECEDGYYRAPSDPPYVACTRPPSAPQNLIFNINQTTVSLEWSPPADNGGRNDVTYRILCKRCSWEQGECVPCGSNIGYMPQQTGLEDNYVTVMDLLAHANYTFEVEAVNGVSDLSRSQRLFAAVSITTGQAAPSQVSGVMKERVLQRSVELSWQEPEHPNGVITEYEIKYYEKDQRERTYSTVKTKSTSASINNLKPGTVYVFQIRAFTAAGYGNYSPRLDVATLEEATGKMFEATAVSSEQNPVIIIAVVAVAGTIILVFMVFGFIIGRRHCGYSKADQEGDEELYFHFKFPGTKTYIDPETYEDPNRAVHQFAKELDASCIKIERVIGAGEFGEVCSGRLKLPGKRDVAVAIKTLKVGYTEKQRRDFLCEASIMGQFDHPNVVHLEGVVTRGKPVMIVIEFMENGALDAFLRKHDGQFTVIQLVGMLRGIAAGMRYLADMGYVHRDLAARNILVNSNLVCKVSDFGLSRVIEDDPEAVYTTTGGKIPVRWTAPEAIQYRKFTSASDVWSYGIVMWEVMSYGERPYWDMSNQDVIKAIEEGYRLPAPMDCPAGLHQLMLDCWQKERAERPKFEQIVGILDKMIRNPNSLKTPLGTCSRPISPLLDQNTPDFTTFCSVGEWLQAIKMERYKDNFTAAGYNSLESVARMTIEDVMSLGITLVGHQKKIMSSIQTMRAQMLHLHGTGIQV
Sequence of Calcium/calmodulin-dependent protein kinase type 1 (Homo sapiens) (Q14012 whole entry, looked up): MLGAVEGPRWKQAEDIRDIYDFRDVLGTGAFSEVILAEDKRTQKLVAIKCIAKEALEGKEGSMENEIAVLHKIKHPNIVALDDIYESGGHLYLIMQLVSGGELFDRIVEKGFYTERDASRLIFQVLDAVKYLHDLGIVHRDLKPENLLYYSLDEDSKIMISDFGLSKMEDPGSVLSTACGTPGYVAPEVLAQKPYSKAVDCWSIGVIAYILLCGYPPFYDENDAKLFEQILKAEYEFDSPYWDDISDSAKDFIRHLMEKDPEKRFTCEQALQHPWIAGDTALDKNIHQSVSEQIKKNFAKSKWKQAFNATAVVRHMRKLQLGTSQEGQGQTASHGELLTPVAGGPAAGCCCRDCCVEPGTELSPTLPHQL
Sequence of Serine/threonine-protein kinase PAK 1 (Homo sapiens) (Q13153 whole entry, the tested form may be a part): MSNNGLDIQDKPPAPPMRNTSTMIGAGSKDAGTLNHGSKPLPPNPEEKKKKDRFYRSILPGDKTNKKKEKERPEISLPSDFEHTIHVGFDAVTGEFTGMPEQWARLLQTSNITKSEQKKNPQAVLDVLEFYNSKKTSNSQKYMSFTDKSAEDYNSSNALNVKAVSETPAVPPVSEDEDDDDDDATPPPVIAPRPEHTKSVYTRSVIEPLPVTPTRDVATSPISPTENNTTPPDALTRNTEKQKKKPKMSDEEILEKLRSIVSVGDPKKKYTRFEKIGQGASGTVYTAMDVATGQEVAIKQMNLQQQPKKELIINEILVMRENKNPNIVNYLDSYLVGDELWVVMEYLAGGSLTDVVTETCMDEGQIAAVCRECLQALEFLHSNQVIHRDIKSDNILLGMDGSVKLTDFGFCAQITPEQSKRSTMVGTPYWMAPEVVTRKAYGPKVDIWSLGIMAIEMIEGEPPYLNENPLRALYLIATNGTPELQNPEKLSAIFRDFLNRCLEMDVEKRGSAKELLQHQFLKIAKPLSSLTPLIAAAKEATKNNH
Sequence of Serine/threonine-protein kinase 16 (O75716 whole entry): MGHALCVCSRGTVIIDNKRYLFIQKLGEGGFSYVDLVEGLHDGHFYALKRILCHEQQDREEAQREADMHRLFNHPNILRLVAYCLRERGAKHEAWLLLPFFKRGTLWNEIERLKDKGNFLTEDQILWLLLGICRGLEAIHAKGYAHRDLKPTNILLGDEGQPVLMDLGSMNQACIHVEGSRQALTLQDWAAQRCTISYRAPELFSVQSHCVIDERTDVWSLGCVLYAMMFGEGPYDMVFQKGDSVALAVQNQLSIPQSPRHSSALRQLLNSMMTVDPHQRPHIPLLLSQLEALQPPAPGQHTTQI

Row | SMILES | IC50 [1] [nM] | inhibition [2] [%] | inhibition [3] [%] | inhibition in vivo at 15 mg/kg [4] [%] | inhibition [5] | IC50 [6] [nM] | inhibition [7] [%] | inhibition [8] | inhibition [9] [%] | inhibition [10] [%] | Activity [11] | Activity [12] | inhibition [13] [%] | IC50 [14] [nM] | inhibition [15] [%] | IC50 [16] [nM] | IC50 [17] [nM] | inhibition [18] [%] | inhibition [19] [%] | IC50 [20] [nM]
1 | CC(C)n1nc(-c2cnc(N)c(OC(F)(F)F)c2)cc1[C@H]1[C@@H]2CN(C3COC3)C[C@@H]21 | 1520 | 3.5 | -5.9 | 42 | Active | 129 | 5.9 | Active | -3.5 | -3.4 | Active | Active | – | – | – | – | – | – | – | –
2 | Nc1ncc(-c2cc([C@H]3[C@@H]4CN(C5COC5)C[C@@H]43)n(CC3CC3)n2)cc1C(F)(F)F | – | – | – | – | – | – | – | – | – | – | – | – | 12.4 | 448 | 0.7 | 1220 | 665 | 7.1 | 12.4 | 1380
